High-throughput results deposited in PubChem BioAssay by several laboratories.
Rows were chosen to be rich in hits. Some 4.8% of all compounds tested hit in one or more screens of this group.
Beta apoptosis = beta cell apoptosis inhibition; AID 435005; protection from apoptosis, % (no concentration beside the values); hit rate 0.8% among 300,000; INS-1E cytokine-induced death, ATP luminescence, 48 h; percent of positive-control rescue, neutral wells zero;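 active means Every replicate reaches about 75%, or at least half do and their mean reaches it too, limit read from the data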;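 further: 0% = cytokine-treated negative control wells and 100% = positive control rescue; higher means more ATP so stronger rescue from cytokine killing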
UPR XBP1 act = adaptive UPR (XBP1) activation; CHO-XBP1 luciferase reporter, IRE1-XBP1 UPR activation, luminescence; percent of tunicamycin response, DMSO as zero; hit rate 0.33% among 330,000; activation, % at 20 µM; AID 463104;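 active means versus positive control, 20 µM dose yields 30% or more activation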;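 further: 100% = tunicamycin at 10 µg/mL and 0% = DMSO only wells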
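Material: IRE1-XBP1 luciferase reporter CHO line / Quantity: one thousand reporter cells per well / Buffer or medium: F12 with 10% serum / Compound: 20 µM single concentration, DMSO 1% / Times: 6 h treatment, 37 °C / Detection: Steady-Glo luciferase glow luminescence, 10 min after reagent addition / Benchmarks: tunicamycin high, DMSO low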
SKKanGAS inh = inhibitors of SKKanGAS S. pyogenes growth in kanamycin (SK-promoter or general growth effect). BacTiter-Glo, 6 h. inhibition, % at 7.5 µM. hit rate 1.3% among 300,000. AID 1662;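 active means mean replicate score, as percent of positive control median, at least 50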;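 further: strain carries kanamycin resistance gene driven by streptokinase promoter and grows in 40 µg/ml kanamycin; loss of luminescence reflects streptokinase promoter inhibition or plain growth inhibition; 0% = median of DMSO wells and 100% = positive control at its reference dose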
CHOP UPR activ = apoptotic UPR (CHOP) activation; CHO-CHOP luciferase reporter, luminescence; percent of tunicamycin response over DMSO baseline; activation, % at 10 µM; hit rate 0.34% among 330,000; AID 449763;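 active means at 10 µM dose, activation of 40% or more, normalized to positive control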;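 further: 100% = tunicamycin at 10 µg/mL and 0% = DMSO alone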
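measured by = luciferase luminescence | assay system = CHO-CHOP cells, stable luciferase reporter of PERK-eIF2a-CHOP signalling | amount = 500 reporter cells seeded per well | timing = 6 h compound exposure at 37 °C after overnight seeding | controls = positive tunicamycin 10 µg/mL, negative DMSO alone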
CSC inhib = blocks cancer stem cells | cancer stem cell-like cells viability, luminescence | inhibition, % at 7.5 µM | hit rate 1.1% among 300,000 | AID 2717; in the data active means inhibition above about 75%; tested in HMLE shEcad cells
Mdm2-MdmX inh = inhibitors of human Mdm2/MdmX interaction; O15151+Q00987; SaOS-2 split-luciferase Mdm2/MdmX complementation, luminescence; inhibition, % at 8 µM; hit rate 3% among 330,000;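 active means inhibition of at least 50% at 8 µM in the primary screen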
Target sequence (O15151 whole entry, looked up): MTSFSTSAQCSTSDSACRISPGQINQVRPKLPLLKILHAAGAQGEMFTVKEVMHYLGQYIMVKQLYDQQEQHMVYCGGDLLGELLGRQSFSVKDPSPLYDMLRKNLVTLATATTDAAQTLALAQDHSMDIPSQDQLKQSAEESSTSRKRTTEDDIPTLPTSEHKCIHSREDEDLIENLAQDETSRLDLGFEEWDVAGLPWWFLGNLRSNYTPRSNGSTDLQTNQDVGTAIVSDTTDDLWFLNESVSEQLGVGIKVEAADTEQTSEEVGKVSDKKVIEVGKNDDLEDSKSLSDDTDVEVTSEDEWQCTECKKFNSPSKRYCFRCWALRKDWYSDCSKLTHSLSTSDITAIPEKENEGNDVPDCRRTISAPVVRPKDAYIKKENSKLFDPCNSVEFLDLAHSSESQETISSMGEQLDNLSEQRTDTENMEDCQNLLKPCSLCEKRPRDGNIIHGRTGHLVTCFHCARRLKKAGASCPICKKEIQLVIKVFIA
Target sequence (Q00987 whole entry, looked up): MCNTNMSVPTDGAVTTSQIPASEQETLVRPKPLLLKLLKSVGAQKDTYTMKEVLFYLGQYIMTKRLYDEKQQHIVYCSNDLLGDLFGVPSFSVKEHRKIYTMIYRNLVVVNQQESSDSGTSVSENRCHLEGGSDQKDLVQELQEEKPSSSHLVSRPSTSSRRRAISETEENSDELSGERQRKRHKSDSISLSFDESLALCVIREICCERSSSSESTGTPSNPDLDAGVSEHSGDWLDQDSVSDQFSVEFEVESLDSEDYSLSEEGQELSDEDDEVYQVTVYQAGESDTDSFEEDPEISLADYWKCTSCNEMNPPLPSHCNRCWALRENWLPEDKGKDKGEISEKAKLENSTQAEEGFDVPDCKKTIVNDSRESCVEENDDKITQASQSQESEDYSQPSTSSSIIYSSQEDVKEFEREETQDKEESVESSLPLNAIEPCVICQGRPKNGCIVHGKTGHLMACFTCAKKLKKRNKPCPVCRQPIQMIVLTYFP
Mdm2-MdmX conf = confirmation of human Mdm2/MdmX interaction inhibitors. Mdm2-MdmX binding, luminescent assay. hit rate 55% among 10,000. shares compounds with Mdm2-MdmX inh. inhibition, % at 8 µM. AID 489028; in the data active means inhibition above about 40%
FLuc counter = inhibits full-length luciferase, flagging false Mdm2/MdmX hits; shares compounds with Mdm2-MdmX inh; SaOS-2 full-length luciferase counterscreen, luminescence; inhibition, % at 8 µM; hit rate 77% among 6,200; AID 504607;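 active means mean inhibition at 8 µM reaching about 37%, which flags the compound as non-specific, limit read from the data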;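 further: p53-null SaOS-2 cells with luciferase driven by a doxycycline-inducible promoter; compound on cells about two nights before reading with doxycycline added after day one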
Numbers without * were called inactive; . = not tested or not shown.

SMILES	Beta apoptosis	UPR XBP1 act	SKKanGAS inh	CHOP UPR activ	CSC inhib	Mdm2-MdmX inh	Mdm2-MdmX conf	FLuc counter
O=C(Nc1nnc(Cc2ccccc2)s1)c1cccs1	3	-1	8	3	21	-20	.	.
O=C(NCCN1C(=O)S/C(=C\c2ccc(Cl)c([N+](=O)[O-])c2)C1=O)C1=COCCO1	-2	-5	-12	10	52	96*	58*	57*
O=C(Nc1nnc(-c2cc(Cl)ccc2Cl)o1)C1=COCCO1	-1	4	5	1	-5	24	.	.
Cc1ccc(-c2cnc(C3CC3)o2)cc1S(=O)(=O)Nc1ccccc1	.	-8	2	0	.	61*	66*	34
CCc1ccc([C@@H]2CC=C(C(=O)O)[C@H](c3ccc(F)cc3)N2S(=O)(=O)c2ccc(C)cc2)cc1	2	0	.	-1	-7	-2	.	.
CN(C)CCCN(C(=O)c1cc2cc([N+](=O)[O-])ccc2s1)c1nc2cc3c(cc2s1)OCCO3	.	-9	10	-9	63	97*	65*	77*
CC(C)(C)C(=O)O/N=C(\N)c1c(Cl)cccc1Cl	-1	-2	2	-1	9	54*	-6	.
CN(C)CCCN(C(=O)c1cc(-c2cccs2)nc2ccccc12)c1nc2c(F)cccc2s1	.	1	18	3	29	57*	31	.
COc1ccc(-c2cc(C(=O)N3CCOCC3)c3ccccc3n2)cc1OC	-6	-2	-4	2	-8	19	.	.
OC1OC[C@@H](O)[C@H](O)[C@H]1O (stereo partly drawn)	1	-6	-1	0	-8	21	.	.
CCOc1ccccc1N1CCN(C(=O)c2cc(S(=O)(=O)N(C)C)ccc2N2CCCC2)CC1	7	-3	.	-2	.	9	.	.
CN(C)CCCNC(=S)NCC(c1ccc(Cl)cc1Cl)c1c[nH]c2ccccc12 (stereo not drawn)	17	12	56*	8	-15	89*	65*	29
COC(=O)c1c(-c2ccc3ccccc3c2)csc1NC(=O)Cc1ccc(OC)c(OC)c1	-6	1	-4	3	-2	55*	54*	57*
Cc1nn(Cc2c(F)c(F)c(F)c(F)c2F)c(C)c1NC(=O)c1cccc(COc2ccccc2Cl)c1	12	1	12	6	10	-22	.	.
CCCN(CCC)c1ncnc2nc[nH]c12	-10	0	-1	-3	-20	72*	64*	35
CC(=O)Nc1ccc(C(=O)OCC(=O)N2CCC(Cc3ccccc3)CC2)cc1	-1	3	.	1	-14	-12	.	.
O=C(/C=C/c1ccco1)NC(=S)Nc1nc(-c2ccc(Cl)cc2)cs1	-2	13	2	0	.	61*	54*	67*
Cc1c2ccccc2c(C)c2c1ccc1ccccc12	-6	-6	.	4	26	79*	40*	98*
O=C(O)c1ccccc1Nc1cc(Cl)c2nonc2c1[N+](=O)[O-]	1	0	7	1	-10	4	.	.
COc1cc2c(cc1NC(=O)CSc1nnc(Cc3cccs3)n1C)oc1ccccc12	-13	7	-1	1	-9	21	.	.
COc1cc(/C=C2/SC(=S)N(CCC(=O)Nc3ccc(C(=O)O)cc3)C2=O)cc(OC)c1OC	-1	-4	32	1	0	14	.	.
CC1(C)CC(=O)C=C(c2cccs2)C1	-2	3	3	1	-9	-17	.	.
COc1cc(NC(=O)c2cc([N+](=O)[O-])ccc2NC(=O)CN2CCN(c3ccccn3)CC2)cc(OC)c1	35	-3	7	3	14	45	.	.
CCc1ccccc1OCC(=O)Nc1nc(-c2cccnc2)cs1	2	-2	102*	-1	40	67*	69*	36
S=C(Nc1cc(Cl)cc(Cl)c1)NC1CCN(Cc2ccccc2)CC1	-6	-3	16	2	75*	95*	34	.
SMILES	Beta apoptosis	UPR XBP1 act	SKKanGAS inh	CHOP UPR activ	CSC inhib	Mdm2-MdmX inh	Mdm2-MdmX conf	FLuc counter
O=C(CCS(=O)(=O)c1ccccc1)N(CCCN1CCOCC1)c1nc2ccccc2s1	.	-8	-2	20	67	78*	43*	74*
COc1ccc(-n2nc(C(=O)NCC(=O)NCc3ccc(F)cc3)c3ccccc3c2=O)cc1OC	6	-2	-2	3	.	80*	9	.
Cc1ccc(C2CC(c3cccs3)=NN2C(=O)CSC2=NCCS2)cc1 (stereo not drawn)	-9	-4	21	-1	3	55*	28	.
CCOC(=O)c1c(-c2ccccc2)oc2ccc(OCC(O)CNCCN(C)C)cc12 (stereo not drawn)	19	14	0	4	55	95*	48*	35
CCOc1ncccc1C(=O)N1CCN(c2cc(Cl)ccc2C)CC1	6	11	7	-1	57	61*	59*	81*
O=C(NCCCN1CCCCCC1)c1cc2c(=O)oc3ccccc3c2s1	-8	-3	14	1	-21	27	.	.
Cc1ccc(S(=O)(=O)Cn2nnnc2C(C(C)C)N2CCC(C(N)=O)CC2)cc1 (stereo not drawn)	-5	5	10	-1	-20	-12	.	.
Cn1c(C(=O)NCCCN2CCN(c3ccccc3F)CC2)cc2c(=O)n(C)c3ccccc3c21	0	2	10	3	3	58*	28	.
CCOC(=O)/C(=N\Nc1ncnc2ccccc12)c1ccc(C)cc1	5	-10	-1	-6	.	-24	.	.
CCOc1ccc(N2Cc3ccccc3C2)cc1	5	-2	0	5	10	-65	.	.
O=C(/C=C\c1ccco1)Nc1cc([N+](=O)[O-])ccc1F	53	24	-13	3	.	59*	58*	124*
COc1cc(OC)c(C(=O)OCC(=O)NCC2CCCCC2)cc1OC	.	1	.	0	.	3	.	.
CC(=O)c1ccc(N(CC(=O)NC2CCS(=O)(=O)C2)S(=O)(=O)c2ccc(Cl)cc2)cc1 (stereo not drawn)	-2	-2	.	2	0	-3	.	.
Cc1cccc(C(=O)Nc2nnc(Cc3ccccc3)s2)c1	-6	-3	4	3	-13	-5	.	.
O=C(NCc1ccco1)/C(=C/c1ccc(Cl)cc1)NC(=O)c1ccco1	-11	-4	-2	0	-9	15	.	.
CC(C)(C)n1cnc2cc(NCc3cccs3)ccc21	2	1	-5	7	-2	-36	.	.
